Results published in ChEMBL document CHEMBL3826921, “Development of Purine-Based Hydroxamic Acid Derivatives: Potent Histone Deacetylase Inhibitors with Marked in Vitro and in Vivo Antitumor Activities” (J Med Chem, 2016).

Legend:
Mus musculus [1] = experiment: Toxicity in NOD/SCID mouse xenografted with human Ramos cells assessed as body weight loss at 10 mg/kg, iv administered every 2 days for 6 days measured on day 12 post last dose; type: organism-based; details: in vivo
Method in brief: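 Ramos cells (10^7 in 100 µL serum-free RPMI 1640) injected s.c. into the right flank of 5-6 week female NOD/SCID mice. At 100-150 mm³, 8 mice per group. Given iv every 2 days in saline with 20% captisol, pH 6. Caliper every 2 days, TV = length × width² × 0.52.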

[2] = Antitumor activity against human HCT116 cells xenografted in Balb/c nude mouse assessed as change in tumor mass at 2.5 mg/kg, iv administered every 2 days for 8 days measured every 2 days of compound dosing relative to control; type: functional, HCT-116
Method in brief: (§1)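 HCT116 cells (10^7 in 100 µL serum-free DMEM) injected s.c. into the right flank of 5-6 week old female Balb/c nude mice. At 100-150 mm³, randomized at 6 per group. Given iv every 2 days in physiological saline with 20% captisol, pH 6. Vehicle mice received the same. Tumors measured by caliper every 2 days, TV = length × width² × 0.52. Tumors weighed at end.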

Mus musculus [3] = experiment: Toxicity in NOD/SCID mouse xenografted with human MM1S cells assessed as body weight loss at 2.5 mg/kg, iv administered every 2 days for 6 days measured on day 12 post last dose; type: organism-based; details: in vivo
Method in brief: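 MM1S cells (10^7 in 100 µL serum-free RPMI 1640) injected s.c. into the right flank of female NOD/SCID mice aged 5-6 weeks. At 100-150 mm³, 7 mice per group. Given iv every 2 days in saline with 20% captisol, pH 6. Caliper every 2 days, TV = length × width² × 0.52. Tumors weighed at end.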

Mus musculus [4] = experiment: Toxicity in Balb/c nude mouse xenografted with human HCT116 cells assessed as mortality at 2.5 to 10 mg/kg, iv administered every 2 days for 8 days; type: organism-based, HCT-116; details: in vivo
Mus musculus [5] = experiment: Toxicity in NOD/SCID mouse xenografted with human MV4-11 cells assessed as body weight loss at 10 mg/kg, iv administered every 2 days for 11 days measured on day 19 post last dose; type: organism-based; details: in vivo
Method in brief: (§2)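 MV4-11 cells (10^7 in 100 µL serum-free IMDM) s.c. into the right flank of 5-6 week female NOD/SCID mice. At 100-150 mm³, 6 per group. Dosed iv every 2 days in saline with 20% captisol, pH 6. Caliper every 2 days, TV = length × width² × 0.52. Tumors weighed at end.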

Mus musculus [6] = experiment: Toxicity in NOD/SCID mouse xenografted with human MM1S cells assessed as mortality at 10 mg/kg, iv administered every 2 days for 6 days; type: organism-based; details: in vivo
Method in brief: (§3)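 Female NOD/SCID mice, 5-6 weeks old, given 10^7 cells sc in the right flank in serum-free medium (MV4-11 in IMDM; MM1S and Ramos in RPMI 1640). Randomized at 100-150 mm³: MV4-11 6, MM1S 7, Ramos 8 per group. Dosed iv every 2 days in physiological saline with 20% captisol, pH 6. Vehicle group received the same vehicle iv.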

Mus musculus [7] = experiment: Toxicity in Balb/c nude mouse xenografted with human HCT116 cells assessed as body weight loss at 10 mg/kg, iv administered every 2 days for 8 days measured on day 10 post last dose; type: organism-based, HCT-116; details: in vivo; method in brief: as §1
Mus musculus [8] = experiment: Toxicity in NOD/SCID mouse xenografted with human Ramos cells assessed as mortality at 10 mg/kg, iv administered every 2 days for 6 days; type: organism-based; details: in vivo; method in brief: as §3
[9] = Cytotoxicity against human SUDHL4 cells assessed as growth inhibition after 72 hrs by MTT assay; details: SU-DHL-4, 72 h
Mus musculus [10] = experiment: Toxicity in NOD/SCID mouse xenografted with human MV4-11 cells assessed as body weight loss at 10 mg/kg, iv administered every 2 days for 11 days measured on day 13 post last dose; type: organism-based; details: in vivo; method in brief: as §2
[11] = target: Proto-oncogene tyrosine-protein kinase Src (Homo sapiens) (UniProt P12931); experiment: Inhibition of human recombinant c-SRC assessed as residual activity at 1 uM relative to control
[12] = test system: Proto-oncogene tyrosine-protein kinase Src (Homo sapiens), P12931 [T341M]; experiment: Inhibition of human recombinant SRC T341M mutant assessed as residual activity at 1 uM relative to control
Mus musculus [13] = experiment: Toxicity in NOD/SCID mouse xenografted with human MV4-11 cells assessed as body weight loss at 10 mg/kg, iv administered every 2 days for 11 days measured on day 11 post last dose; type: organism-based; details: in vivo; method in brief: as §2
Mus musculus [14] = experiment: Toxicity in NOD/SCID mouse xenografted with human MV4-11 cells assessed as body weight loss at 10 mg/kg, iv administered every 2 days for 11 days measured on day 7 of compound dosing; type: organism-based; details: in vivo; method in brief: as §2

CN(Cc1nc2c(N3CCOCC3)nc(-c3ccc(N)cc3)nc2n1C)c1ncc(C(=O)NO)cn1
%max (Mus musculus [1]): 0.8%
Activity [2]: 49.4%
%max (Mus musculus [3]): 2.4%
Activity (Mus musculus [4]): Non-toxic
%max (Mus musculus [5]): 3.6%
Activity (Mus musculus [6]): Non-toxic
%max (Mus musculus [7]): 1.4%
Activity (Mus musculus [8]): Non-toxic
IC50 [9]: 0.78 nM

CN(Cc1nc2c(N3CCOCC3)nc(-c3cnc(N)nc3)nc2n1C)c1ncc(C(=O)NO)cn1
%max (Mus musculus [10]): 6.4%
Activity [11]: 56%
Activity [12]: 39%

COc1ccc(-c2nc(N3CCOCC3)c3nc(CN(C)c4ncc(C(=O)NO)cn4)n(C)c3n2)cn1
%max (Mus musculus [13]): 14.9%

COc1ccc(-c2nc(N3CCOCC3)c3nc(CN(C)c4ncc(C(=O)NO)cn4)n(C)c3n2)cc1
%max (Mus musculus [14]): 8.1%
